Compound activity (PubChem)
PAFAH2 FP inh: PAFAH2 (human) inhibition; Q99487; recombinant PAFAH2, FP-rhodamine activity probe, fluorescence polarization; inhibition, % at 3.39 µM; hit rate 0.99% among 340,000; AID 492956;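 active = inhibition above the mean over all tested compounds plus 3 SD, cut at about 30% in these data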;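 also: inhibitors block probe labeling of enzyme so polarization drops; 0% = enzyme with DMSO and 100% = wells lacking PAFAH2 protein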
ASAP1 inh: blocks human ASAP1-stimulated Arf1 GTP hydrolysis | Q9ULH1 | GDP FP detection | inhibition, % at 16.5 µM | hit rate 0.19% among 360,000; in the data active = inhibition above about 25%;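 also: 0% = vehicle with enzyme and substrate and 100% = no enzyme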
PAFAH1B3 FP inh: PAFAH1B3 (human) inhibition; Q15102; recombinant PAFAH1B3, FP-rhodamine probe, fluorescence polarization; inhibition, % at 3.39 µM; hit rate 0.28% among 340,000;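 active = inhibition above the screen-wide average of all tested compounds plus 3 SD, cut at about 25% in these data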;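 also: 0% = enzyme with DMSO only and 100% = wells lacking PAFAH1B3 protein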
Target sequence (Q15102 whole entry, looked up): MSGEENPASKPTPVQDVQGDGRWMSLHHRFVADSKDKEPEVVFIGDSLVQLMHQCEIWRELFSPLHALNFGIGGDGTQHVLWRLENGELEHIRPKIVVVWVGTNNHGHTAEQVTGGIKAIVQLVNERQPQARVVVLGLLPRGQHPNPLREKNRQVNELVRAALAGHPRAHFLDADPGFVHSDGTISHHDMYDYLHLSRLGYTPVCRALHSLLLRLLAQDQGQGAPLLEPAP
ARFGAP1 inh: rat ARFGAP1 inhibition; Q62848; Arfgap1-stimulated ARF1 GTP hydrolysis, GDP FP detection; inhibition, % at 16.5 µM; hit rate 0.26% among 360,000; AID 651572;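 active = inhibition above a per-plate limit, mean inhibition of low control wells plus 3 SD, cut at about 25% in these data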;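 also: 0% = DMSO wells with enzyme and 100% = wells lacking Arfgap1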
Target sequence (Q62848 1-136 limits assumed): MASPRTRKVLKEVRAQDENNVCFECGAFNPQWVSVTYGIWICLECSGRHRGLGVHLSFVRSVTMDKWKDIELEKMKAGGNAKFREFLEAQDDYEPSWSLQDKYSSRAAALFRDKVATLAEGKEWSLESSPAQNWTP
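System: truncated rat Arfgap1 GAP domain / Benchmarks: high control wells lacking Arfgap1, low control full reaction with DMSO / Times: compound-enzyme preincubation 20 min, reaction 120 min, detection 60 min, 25 °C / Repeats: one replicate per compound / Also added: human ARF1(Δ1-17)-GTP substrate / Measured by: Tracer-displacement fluorescence polarization with EDTA stop, 620/688 nm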
pPAFAH inh: inhibitors of human plasma PAF acetylhydrolase (pPAFAH). recombinant pPAFAH, FP-rhodamine probe fluorescence polarization. inhibition, % at 3.39 µM. hit rate 1.5% among 330,000;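 active = inhibition above the mean inhibition across the screen plus 3 SD, cut at about 25% in these data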;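 also: inhibitors block binding of the rhodamine activity-based probe so polarization drops; 0% = enzyme with DMSO and 100% = wells lacking pPAFAH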
PAFAH1B2 FP inh: inhibitors of human PAFAH1B2 | P68402 | recombinant PAFAH1B2, FP-rhodamine activity probe, fluorescence polarization | inhibition, % at 3.39 µM | hit rate 1.2% among 340,000;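 active = inhibition above the mean of all tested compounds plus 3 SD, cut at about 24% in these data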;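 also: 0% = enzyme with DMSO and 100% = wells lacking PAFAH1B2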
Target sequence (P68402 whole entry, looked up): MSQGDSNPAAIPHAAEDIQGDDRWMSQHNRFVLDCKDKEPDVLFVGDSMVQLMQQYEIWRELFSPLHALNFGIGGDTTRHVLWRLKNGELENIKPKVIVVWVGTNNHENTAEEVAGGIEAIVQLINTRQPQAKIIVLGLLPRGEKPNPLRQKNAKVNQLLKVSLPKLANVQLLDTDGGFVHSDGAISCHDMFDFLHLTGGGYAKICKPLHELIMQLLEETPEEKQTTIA
ASAP1 GAP conf: ASAP1 inhibition confirmed; ASAP1-stimulated Arf1 GTPase, GDP fluorescence polarization; inhibition, % at 16.5 µM; AID 624431; hit rate 37% among 620; shares compounds with ASAP1 inh;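 active = mean inhibition over triplicates exceeds the hit threshold derived for the earlier primary screening run, cut at about 25% in these data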
* = called active by the depositor; x = not tested or not shown. Rows were chosen to be rich in hits. Some 2.7% of all compounds tested hit in one or more screens of this group.

SMILES	PAFAH2 FP inh	ASAP1 inh	PAFAH1B3 FP inh	ARFGAP1 inh	pPAFAH inh	PAFAH1B2 FP inh	ASAP1 GAP conf
CN(Cc1nc(-c2cnccn2)no1)Cc1cccc2ccccc12	4	11	4	1	1	4	x
Cc1nnc(-n2cccc2)s1	x	4	x	3	x	x	x
Cc1cccc(Nc2nnc(SCC(=O)Nc3cccnc3Cl)s2)c1	-2	30*	7	4	5	3	3
O=S(=O)(/N=C(/Nc1ccc(F)cc1F)c1ccccc1)c1ccccc1	0	-8	-1	-1	1	4	x
Nc1[nH]c(C(=O)c2ccc(Cl)cc2)c(-c2ccc(Br)cc2)c1C(=O)c1c[nH]c2ccc(F)cc12	x	4	x	-5	x	x	x
CCN1CCN(c2ccc(S(=O)(=O)N3CCCCC3)cc2NC(=O)/C=C/c2ccc(F)cc2)CC1	6	6	3	12	1	4	x
O=C(Cc1ccc(S(=O)(=O)N2CCOCC2)s1)NCCOc1ccccc1	8	3	2	0	6	0	x
Cc1ccccc1NC1=C/C(=N\S(=O)(=O)c2cccs2)c2ccccc2C1=O	40*	25*	64*	18	21	25*	6
O=C1C(Cl)=C(NCCc2ccccc2)C(=O)c2ccccc21	30*	30*	40*	18	x	33*	6
CCN(CC)S(=O)(=O)c1ccc(C)c(NC(=O)COC(=O)CCC(=O)c2cccs2)c1	9	10	-1	-1	7	0	x
CC(C)n1c(NCc2cc(Cl)ccc2O)nc2ccccc21	-3	26*	-2	6	5	4	14
O=C1N[C@H](Cc2ccccc2)COC(=O)[C@H](Cc2ccc(F)cc2)CC/C=C/C[C@H]1CC(=O)N(CCO)Cc1ccccc1	4	14	4	4	6	3	x
C[C@@H]1COC(=O)[C@@H](Cc2ccc(F)cc2)C/C=C\C[C@@H](CC(=O)N[C@H](CO)Cc2ccccc2)C(=O)N1	4	12	11	-2	1	1	x
CN(C)c1ccc(/C=C/c2ccc3ccccc3[n+]2C)cc1	-29	10	-21	-2	-5	-9	x
Cc1ccc2c(CC(=O)N3CCN(c4ccccc4)CC3)coc2c1	-13	25*	2	3	-1	4	1
COc1ccc(N(C(=O)CCl)C(C(=O)NC2CCCCC2)c2cccnc2)cc1 (stereo not drawn)	7	70*	2	-8	1	0	0
CCN(C(=O)COC(=O)c1ccc(Cl)cc1N)C1CCCCC1	1	-3	7	14	4	4	x
NCCCC(C(=O)O)N(C(=O)OCc1ccccc1)C(=O)OCc1ccccc1 (stereo not drawn)	x	-11	x	-1	x	x	x
Cc1ccc(-n2nc3c(c2NC(=O)c2ccco2)CS(=O)C3)cc1 (stereo not drawn)	-3	25*	1	-8	-1	7	-2
Clc1ccc(OCc2nn3c(-c4ccco4)nnc3s2)c(Cl)c1	-1	26*	-3	5	3	-4	37*
Cc1cccc(CC(=O)Nc2ccc(C(=O)N3CCCCC3)cc2)c1	5	-8	5	2	4	0	x
COc1ccc(NC(=O)COC(=O)CCSc2ccccc2)cc1OC	0	6	7	3	20	10	x
CCC(=O)N(c1nnc(SCC(=O)c2ccc[nH]2)s1)C1CC1	5	-4	9	-15	6	2	x
CCOC(=O)c1sc(N(Cc2ccccc2)C(=O)COC(=O)c2ccc(O)cc2)nc1C	-24	26*	-15	16	-18	-12	21
CCO/C=C1\C(=O)N(c2ccccc2)C(=O)c2ccccc21	-1	x	5	x	3	0	x
SMILES	PAFAH2 FP inh	ASAP1 inh	PAFAH1B3 FP inh	ARFGAP1 inh	pPAFAH inh	PAFAH1B2 FP inh	ASAP1 GAP conf
COc1ccc(CCNC(=O)Nc2ccc([N+](=O)[O-])cc2)cc1OC	6	3	10	9	3	-2	x
NS(=O)(=O)c1ccc(NC(=O)COC(=O)/C=C/c2ccc([N+](=O)[O-])cc2)cc1	2	9	6	-5	3	-1	x
Cc1ccc2[nH]c(O)c(N=NC(=O)c3ccc(NS(=O)(=O)c4cccs4)cc3)c2c1	0	29*	10	-2	26*	26*	9
CCc1cc(C(=O)N2CCN(C(=O)c3ccccc3)CC2)sc1C	7	-11	6	9	x	-1	x
COc1ccc(N/N=C(\C#N)C(=N)SCc2ccccc2)cc1	10	26*	4	5	x	7	1
Cc1cc(OCC(=O)Nc2ccc3oc(-c4ccncc4)nc3c2)ccc1Cl	0	28*	2	14	-5	2	131*
C=CCN1[C@@H](C)[C@H](c2ccccc2)Oc2cccc(NCCc3ccccc3)c2S1(=O)=O	x	10	x	-18	x	x	x
COc1ccc2ccccc2c1C1CC(=O)N2CN(C3CCCCC3)CSC2=C1C#N (stereo not drawn)	4	-4	-4	-11	11	4	x
O=C1C(Nc2ccccc2)=C(N2CCCCC2)C(=O)c2ccccc21	37*	30*	60*	10	5	17	17
CCC(c1nc2ccccc2[nH]1)n1c(C)nc2ccccc21 (stereo not drawn)	x	1	x	-1	x	x	x
CCC(=O)NC(c1cccs1)c1cc([N+](=O)[O-])c2cccnc2c1OC (stereo not drawn)	x	43*	x	23	x	x	13
O=C(NCc1ccccc1)c1cccc(COc2cc(Cl)ccc2Cl)c1	-15	0	2	-6	-6	8	x
COc1ccc(CN2C(=O)Cc3c2nc(N)c2c(N)nc(N4CCOCC4)c(C#N)c32)cc1	6	28*	6	-4	10	7	8
O=C1C(=C(I)I)c2ccccc2-c2ccccc21	8	38*	13	-9	x	-4	-14
O=C(C[n+]1cccc(C(=O)Nc2ccccc2)c1)c1ccc(Cl)cc1	x	25*	x	3	x	x	4
c1ccc(-c2cc(-c3nnc4n3N=C(c3ccc5ccccc5c3)CS4)[nH]n2)cc1	-12	25*	-12	11	-3	-2	11
Cc1ccccc1S(=O)(=O)Oc1ccc2ccc(O)cc2c1	0	27*	5	6	6	3	17
Cn1c(=O)cc(SCC(=O)N2CCCC2)c2ccccc21	4	35*	2	2	2	-2	3
CC(C)NC(=O)c1ccc2c3n(nc2c1)-c1ccc(Cl)cc1CO3	1	31*	10	3	5	4	7
